Data set [1] can be described thus: Antiinflammatory activity in […] BV2 cells assessed as inhibition of LPS-induced nitric oxide production at 80 uM by Griess assay. The data set is classed as functional. The settings on record: Mus musculus, BV-2.
A short description of data set [2]: Cytotoxicity against […] LPS-treated BV2 cells assessed as cell viability up to 80 uM after 24 hrs by MTT assay. The data set is classed as cell-based. Particulars: bv-2, 24 h. On the technique in general: Tetrazolium dyes change colour on reduction, which living cells bring about.
The nature of data set [3]: Antiinflammatory activity in […] BV2 cells assessed as inhibition of LPS-induced nitric oxide production by Griess assay. It counts as functional, cell-based. Particulars: BV-2. A digest of the protocol: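 BV-2 microglial cells were stimulated with lipopolysaccharide, and NO production was measured by the Griess assay. Inhibition is reported as IC50 values in μM.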
(In general: The Griess reaction detects nitrite, a stable product of nitric oxide.)

Where only a bound is given, the exact number is not on record here.

We go through 16 compounds from ChEMBL document CHEMBL3232850, “Anti-inflammatory labdane diterpenoids from Lagopsis supina” (J Nat Prod, 2014).

One may read the inhibition as the drop in the measured response relative to a control, in per cent. The IC50 is the concentration at which inhibition is half-maximal.

As for `C[C@@H]1[C@@H](O)[C@@H](O)[C@H]2C(C)(C)CCC[C@]2(C)[C@@]1(O)CCc1ccoc1`, the inhibition at 80 µM in data set [1] is below 50%.

Regarding `C[C@@H]1C(=O)C=C2C(C)(C)CCC[C@]2(C)[C@@]1(O)CCc1ccoc1`, in data set [2], the Activity entry is reported as “Non-toxic”. Moreover, the IC50 in data set [3] was 14.9 µM.

On to `O=c1c(O)c(-c2ccc(O)c(O)c2)oc2cc(O)cc(O)c12` [QUERCETIN], for which the IC50 in data set [3] came out at 10 µM.

For the compound `CC1(C)CCC[C@@]2(C)C1=CC(=O)[C@](C)(O)[C@]2(O)CCc1ccoc1`, the inhibition at 80 µM in data set [1] is below 50%.

As for `CCC(=O)C(OC(C)=O)[C@H]1C(C)(C)CCC[C@]1(C)C(=O)CCC1=CCOC1=O` (stereo not given in full), the Activity entry in data set [2] is listed as “Non-toxic”. Also, the half-inhibitory concentration (IC50) in data set [3] was determined as 34.9 µM.

In the case of `CC(=O)O[C@@H]1[C@H](O)[C@@H](C)[C@](O)(CCc2ccoc2)[C@@]2(C)CCCC(C)(C)[C@H]12`, in data set [1], the inhibition at 80 µM is below 50%.

Regarding `CC1=C(CCc2ccoc2)[C@@]2(C)CCCC(C)(C)C2=CC1=O`, the Activity entry in data set [2] is “Non-toxic”. Also, the IC50 in data set [3] came out at 34 µM.

For the compound `CCC(=O)C(OC(C)=O)[C@H]1C(C)(C)CCC[C@]1(C)C(=O)CCc1ccoc1` (stereo not given in full), the inhibition at 80 µM in data set [1] was below 50%.

On to `CC(=O)O[C@@H]1[C@H](O)[C@@H](C)[C@]2(CC[C@@]3(CO[C@H](O)C3)O2)[C@@]2(C)CCCC(C)(C)[C@H]12`, for which, in data set [1], the inhibition at 80 µM was below 50%.

Turning to `C[C@@H]1[C@@H](O)C(=O)[C@H]2C(C)(C)CCC[C@]2(C)[C@@]1(O)CCc1ccoc1`, the inhibition at 80 µM in data set [1] was below 50%.

Consider `CC(=O)O[C@@H]1[C@H](OC(C)=O)[C@@H](C)[C@](O)(CCc2ccoc2)[C@@]2(C)CCCC(C)(C)[C@H]12`, for which the inhibition at 80 µM in data set [1] is below 50%.

In the case of `CC(=O)O[C@@H]1[C@H](O)[C@@H](C)[C@]2(CC[C@]3(CO[C@@H](O)C3)O2)[C@@]2(C)CCCC(C)(C)[C@H]12`, the inhibition at 80 µM in data set [1] was below 50%.

For the compound `CC(=O)O[C@@H]1[C@H](O)[C@@H](C)[C@]2(CC[C@]3(CO[C@H](O)C3)O2)[C@@]2(C)CCCC(C)(C)[C@H]12`, the inhibition at 80 µM in data set [1] is below 50%.

As to `COC1C=C(CC[C@@]2(O)[C@H](C)[C@@H](O)[C@@H](OC(C)=O)[C@H]3C(C)(C)CCC[C@@]32C)C(=O)O1` (stereo not given in full), the Activity entry in data set [2] is “Non-toxic”. Further, the half-maximal inhibitory concentration (IC50) in data set [3] is 16.2 µM.

Consider `CC(=O)O[C@H]1[C@@H](O)[C@H]2C(C)(C)CCC[C@]2(C)[C@@](O)(CCc2ccoc2)[C@@H]1C`, for which the inhibition at 80 µM in data set [1] is below 50%.

Consider `CC(=O)O[C@@H]1[C@H](O)[C@@H](C)[C@]2(CC[C@@]3(CO[C@@H](O)C3)O2)[C@@]2(C)CCCC(C)(C)[C@H]12`, for which the inhibition at 80 µM in data set [1] was below 50%.
